Most compounds without a hit are left out; they make up all but 4.2% or so of the library.
CTSL1 counter: counter-screen for PFM18AAP inhibitors: inhibitors of F. hepatica cathepsin L1; inhibition, % at 5.96 µM; AID 1906; recombinant F. hepatica cathepsin L1, Z-Leu-Arg-MCA fluorescence; hit rate 0.49% among 300,000;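 active means inhibition above the mean of all tested compounds plus 3 SD, set per screening campaign, cut at about 17% in these data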
HDAC3 inh: inhibitors of human histone deacetylase 3 | O15379 | recombinant HDAC3, fluorogenic peptide/trypsin coupled, fluorescence | inhibition, % at 8.3 µM | hit rate 0.15% among 320,000 | AID 2718; in the data active means inhibition above about 26%, passing the limit was not always enough
Target sequence (O15379 whole entry, looked up): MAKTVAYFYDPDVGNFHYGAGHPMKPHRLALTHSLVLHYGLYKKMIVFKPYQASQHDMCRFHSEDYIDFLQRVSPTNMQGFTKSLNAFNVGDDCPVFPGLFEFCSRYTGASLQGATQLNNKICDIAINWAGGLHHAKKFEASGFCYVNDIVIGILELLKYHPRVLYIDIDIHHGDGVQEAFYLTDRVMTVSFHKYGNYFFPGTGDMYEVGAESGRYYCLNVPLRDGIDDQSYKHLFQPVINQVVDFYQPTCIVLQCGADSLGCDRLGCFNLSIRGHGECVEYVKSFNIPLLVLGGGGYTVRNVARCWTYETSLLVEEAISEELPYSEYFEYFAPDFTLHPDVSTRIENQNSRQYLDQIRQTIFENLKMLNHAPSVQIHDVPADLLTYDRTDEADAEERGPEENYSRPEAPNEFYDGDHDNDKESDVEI
GAA850 FXN act: activators of GAA850 frataxin (FXN) promoter. HEK293 lucGAA850 FXN promoter luciferase reporter, 24 h; percent of 10 µM SAHA response. activation, % at 6 µM. hit rate 0.56% among 360,000;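 active means activation above the average of all compounds screened plus 3 SD, cutoff fixed separately per campaign, cut at about 7.5% in these data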
AHR activator: activators of human aryl hydrocarbon receptor. P35869. AHR-responsive luciferase reporter cells, luminescence. activation, % at 5 µM. hit rate 2.5% among 320,000. AID 2796; in the data active means activation above about 47%
PfM18AAP inh: blocks P. falciparum M18 aspartyl aminopeptidase; recombinant PfM18AAP, H-Glu-NHMec fluorogenic cleavage; inhibition, % at 7.35 µM; hit rate 1.2% among 290,000;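 active means inhibition above the campaign mean inhibition over all tested compounds plus 3 SD, cut at about 28% in these data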
SENP1 inh: inhibitors of human SENP1 SUMO protease catalytic domain; Q9P0U3; hit rate 0.21% among 360,000; inhibition, % at 10 µM; AID 624204; recombinant SENP1 catalytic domain, CyPet-SUMO1-YPet FRET cleavage;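 active means inhibition at least 30% at 10 µM, raw YFP signal under a set limit, fluorescence ratio 0.5 to 1.5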
Target sequence (Q9P0U3 419-644 limits assumed): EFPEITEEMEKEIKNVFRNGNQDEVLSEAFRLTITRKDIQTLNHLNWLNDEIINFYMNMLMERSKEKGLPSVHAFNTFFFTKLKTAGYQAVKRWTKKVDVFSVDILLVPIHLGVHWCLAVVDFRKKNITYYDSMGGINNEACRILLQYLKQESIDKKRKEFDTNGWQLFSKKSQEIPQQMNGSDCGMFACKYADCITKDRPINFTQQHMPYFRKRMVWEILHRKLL
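System: Recombinant human SENP1 catalytic domain, His6-tagged | Incubation: Enzyme reaction for 50 min at room temperature, dark | Medium: Tris pH 8 with BME, BSA, NP40 and catalase | Also added: 25 nM SUMO1 FRET substrate | Compound: 10 µM single point, 0.5% DMSO | Measured by: FRET fluorescence in CFP and YFP emission channels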
Of the large screens only hits and unclear results are named; the others gave an inactive call.

CC1=C(C(=O)N(C(C)C)C(C)C)CC(CC(=O)NCc2ccco2)C(=O)N1Cc1ccc(C(C)(C)C)cc1 (stereo unspecified)	none (no result: CTSL1 counter, HDAC3 inh, GAA850 FXN act, AHR activator, PfM18AAP inh)
CCNC(=S)NNC(=O)c1csc(CC)c1	PfM18AAP inh 31
Cc1cccc(S(=O)(=O)NC(=O)C2(C)CCN2C(=O)c2ccccc2CCc2ccccc2)c1 (stereo unspecified)	none (no result: CTSL1 counter, HDAC3 inh, AHR activator, PfM18AAP inh)
O=[N+]([O-])CC(=Nc1ccc(F)cc1)N/N=C\c1oc(O)c2ccccc12	AHR activator 54 (no result: GAA850 FXN act, SENP1 inh)
CN(C)C(CNC(=O)c1ccc(C2SCCS2)cc1)c1ccccc1 (stereo unspecified)	HDAC3 inh 54
Cc1ccc(-c2nc3ccccc3[nH]2)cn1	none
COc1cccc(-c2cc3nc(NCc4ccc(C)cc4C)n(C)c(=O)c3s2)c1	none (no result: CTSL1 counter, HDAC3 inh, AHR activator, PfM18AAP inh)
O=c1c2ccccc2nc(-c2ccco2)n1/N=C/c1ccco1	AHR activator 61.8
CCOc1[nH]n(-c2ccccc2)c(=O)c1C=NCC(=O)OC	none
COCC(C)NC(=O)c1oc2c(c1C)C1(CCC2)SCCS1 (stereo unspecified)	none
COc1ccc(S(=O)(=O)N2CCCC(c3cc(C(=O)NCc4cccnc4)no3)C2)cc1 (stereo unspecified)	none (no result: CTSL1 counter, HDAC3 inh, AHR activator, PfM18AAP inh)
COc1ccccc1NS(=O)(=O)c1ccc(C(=O)Nc2ncccc2O)cc1	HDAC3 inh 79.2 (no result: CTSL1 counter, PfM18AAP inh)
CCOC(=O)[C@]12CCCC=C1N(Cc1cccc3ccccc13)C(=O)[C@H](CC(=O)NCc1cccs1)C2	none (no result: CTSL1 counter, HDAC3 inh, GAA850 FXN act, AHR activator, PfM18AAP inh)
CCOC(=O)c1cnc(Nc2nc3ccccc3o2)nc1CN1CCN(C)CC1	PfM18AAP inh 61 (no result: CTSL1 counter, HDAC3 inh, AHR activator)
COc1ccc(C=O)c(-c2c(CCO)sc3ccccc23)c1	none (no result: CTSL1 counter, HDAC3 inh, GAA850 FXN act, AHR activator, PfM18AAP inh)
COc1ccc(-c2sc3cc4c(cc3c2C#CCO)OCO4)cc1	AHR activator 77 (no result: CTSL1 counter, PfM18AAP inh)
CCOc1ccc(NC(=O)CC2Nc3ccccc3NC2=O)cc1 (stereo unspecified)	none
Cc1sc2nc(SCC(=O)NCc3ccco3)n(-c3ccccc3)c(=O)c2c1C	none
CCCc1cc(NC(=O)CCl)n(-c2ccccc2)n1	CTSL1 counter 79
CC(=O)c1c(C)[nH]c(C(=O)Nc2ccccc2N2CCOCC2)c1C	AHR activator 72
CCOC(=O)CC(=O)CSc1ncnc2c1nnn2-c1ccc(F)cc1	HDAC3 inh 61
COc1cccc(CNC(=O)c2ccc3c(c2)N(C)CCS3)c1OC	AHR activator 56
CC(=O)Cc1cc(O)c2ccccc2c1OC(=O)c1ccc(Br)cc1	AHR activator 69.1
NC(=O)N=Nc1c(O)[nH]c2c(Br)cc(Br)cc12	AHR activator 50 (no result: GAA850 FXN act, SENP1 inh)
CCNC(=S)N(Cc1ccco1)Cc1cc2cc3c(cc2[nH]c1=O)OCCO3	AHR activator 70.7
Cc1csc(N/N=C/c2ccc(O)c([N+](=O)[O-])c2)n1	none
COc1cc2cnc(-c3ccsc3)c(-c3ccc(F)cc3)c2cc1OC	none (no result: CTSL1 counter, PfM18AAP inh)
CC(=O)N1N=C(c2ccco2)CC1c1cccs1 (stereo unspecified)	none
CC[C@@]12C(=O)N(c3cccc(F)c3)C(=O)N1[C@H](c1ccc(F)cc1)[C@@H]1C(=O)N(C3CCCCC3)C(=O)[C@@H]12	GAA850 FXN act 13
Cc1ccccc1N=Nc1ccc(O)c2ncccc12	none
CCc1c(C)nc2ncnn2c1N1CCN(S(=O)(=O)c2ccc(OC)cc2)CC1	none
N/C(=N\OC(=O)c1ccc(Cl)c(Cl)c1)c1ccccn1	AHR activator 72
O=C1/C(=C\c2ccco2)SC(=S)N1c1ccc(O)cc1	PfM18AAP inh 31
O=C(COC(=O)c1nc(Cl)ccc1Cl)Nc1ccc(Cl)cn1	none (no result: CTSL1 counter, PfM18AAP inh)
CC1(C)CC(=O)C(C(c2ccc(Br)cc2)C2C(=O)CC(C)(C)CC2=O)C(=O)C1	none
CCC(=O)NC(=S)Nc1ccccc1C(F)(F)F	none
O=C(CS(=O)(=O)c1ccc(Cl)cc1)Nc1nccs1	none (no result: CTSL1 counter, HDAC3 inh, AHR activator, PfM18AAP inh)
O=c1[nH]c(/C(Cl)=C/c2c(F)cccc2Cl)nc2cc(Cl)ccc12	AHR activator 57.9
O=C(O)c1cccc(N2C(=O)c3cc([N+](=O)[O-])cc4cc([N+](=O)[O-])cc(c34)C2=O)c1	none
Cc1nc2nc(SCC(=O)C(C)(C)C)[nH]c2cc1Br	AHR activator 47
COc1ccc(Nc2nccc(-c3ccc([N+](=O)[O-])cc3)n2)cc1	AHR activator 61
O=C(Cc1nnc(NC(=O)c2ccccc2)s1)N/N=C/c1cccc(O)c1	none
CCOc1cccc(CN2CCC(n3nccc3NC(=O)C3CC3)CC2)c1O	none
CCCS(=O)(=O)NC(=O)C1(C)CCCN(C(=O)c2ccc3c(c2)OCO3)C1 (stereo unspecified)	none (no result: CTSL1 counter, HDAC3 inh, AHR activator, PfM18AAP inh)
CCOC(=O)c1ccc(-c2c(-c3ccccc3OC)sc3cc4c(cc23)OCO4)cc1F	AHR activator 48 (no result: CTSL1 counter, PfM18AAP inh)
[O-]/[N+](=C\c1ccccc1)c1ccccc1	none (no result: CTSL1 counter, PfM18AAP inh)
O=C(NCc1ccccc1)C(c1ccccc1)N(C(=O)c1csnn1)C1CCCC1 (stereo unspecified)	none
O=C(CSc1ccc([N+](=O)[O-])cc1)Nc1nnc(C2CC2)s1	none (no result: CTSL1 counter, PfM18AAP inh)
COc1ccc(C(=O)N2CCSC2=S)cc1OC	HDAC3 inh inconclusive
CCn1c(CNc2ccc(Cl)cc2)nnc1SCc1ccc(C)cc1	AHR activator 50
COc1ccc(NC(=S)NC(=O)/C=C/c2ccco2)cc1	none
C[C@@H]1CN([C@@H](C)CO)C(=O)c2c(c3ccccc3n2C)-c2ccccc2CO[C@H]1CN(C)C(=O)[C@H](C)c1ccccc1	none (no result: CTSL1 counter, HDAC3 inh, AHR activator, PfM18AAP inh)
CCOP(=O)(OCC)C(NC(=O)c1cc([N+](=O)[O-])cc([N+](=O)[O-])c1)C(F)(F)F (stereo unspecified)	CTSL1 counter 40
CCOc1ccc(C(=O)Nc2nnc(C(C)C)s2)cc1OCC	AHR activator 59
COc1ccccc1NC(=O)c1[nH]c(C)c(C(C)=O)c1C	AHR activator 55 (no result: HDAC3 inh)
O=C(O)c1ccc(N2C(=O)/C(=C/C=C/c3ccccc3)SC2=S)cc1	none
CCc1ccc([C@@H]2CC(=O)[C@@H]3CN(S(=O)(=O)c4ccccc4)[C@H](c4ccc(OC)cc4)C[C@@H]3N2S(=O)(=O)c2ccc(C)cc2)cc1	none (no result: CTSL1 counter, HDAC3 inh, GAA850 FXN act, AHR activator, PfM18AAP inh)
Cc1ccc(NCC(=O)N=Nc2c(O)n(C)c3ccccc23)cc1	AHR activator 49.2
CCn1c(SCC(=O)N2CCC(C)CC2)nc2c([nH]c3ccccc32)c1=O	none (no result: CTSL1 counter, HDAC3 inh, AHR activator, PfM18AAP inh)
CN(C)S(=O)(=O)c1cccc(NC(=S)NCCCn2ccnc2)c1	CTSL1 counter 17.4
Cc1ccc(C(=O)C(OC(=O)CNC(=O)c2ccc(Cl)cc2)c2ccccc2)cc1 (stereo unspecified)	CTSL1 counter 20
Cn1c(=O)c2cc(NC(=O)CCc3ccccc3)ccc2n1-c1ccccc1F	none (no result: CTSL1 counter, HDAC3 inh, AHR activator, PfM18AAP inh)
COc1ccccc1/C=C/c1nc(C#N)c(N(C)C)o1	none

Bioassay records: PubChem, several laboratories
